From article PMC7473156 (European Journal of Medicinal Chemistry, 2020)
“Also recorded” adds a separate entry of the source.

Tests used:
HepG2 cells [1] = assay: Cell death of HepG2 cells stably transfected with CYP3A4-EGFP or empty vector; type: cell-based, human; conditions: 15 μM, 24 h; for cell death of HepG2 cells: influence of cellular CYP3A4 overexpression: CYP3A4-EGFP versus vector
In short: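 HepG2 cells were lipofected with pcDNA3-CYP3A4-EGFP or pcDNA3-EGFP and kept in G418 (0.5 mg/mL) for four weeks; plasmid presence was confirmed by PCR. Cells were seeded at 0.1 × 10^6 per well, adhered overnight, then exposed to 15 μM for 24 h. Propidium iodide (5 μg/mL in PBS) staining was read by flow cytometry without FSC/SSC gating. Specific cell death was calculated against control. Mean ± SEM, three independent experiments.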

VCR-R CEM cells [2] = assay: Mitochondrial membrane potential; type: cell-based, human; conditions: 24 h
In short: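 VCR-R CEM cells were seeded at 0.125 × 10^6 per well 4 h before 24 h exposure to 5 μM compound or DMSO. JC-1 (1 μg/mL) was applied for 1 h before harvest, with elacridar (5 μM) present […]. Cells were washed, resuspended in PBS and read by flow cytometry as the red/green fluorescence shift.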

VCR-R CEM cells [3] = assay: Western blot analysis of VCR-R CEM cell lysates; type: cell-based, human; conditions: 5 μM, 24 h
In short: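 VCR-R CEM cells were seeded at 2 × 10^6 per well 4 h before treatment with DMSO or 5 μM compound for 24 h. Lysates were made in RIPA, separated by SDS-PAGE and transferred to PVDF. Blots were probed for p-Akt (Ser473), total Akt, PARP, Bcl-xL and Mcl-1 (1:1000) and detected by chemiluminescence, with stain-free total protein as loading control.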

[4] = system: CYP3A4 overexpressing HepaRG™ cells; type: cell-based, human; conditions: 10 μM, 24 h
In short: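 HepaRG cells were differentiated in Maintenance/Metabolism medium, then lipofected with pcDNA3-CYP3A4-EGFP or pcDNA3-EGFP 16 h before treatment. Exposure was 10 μM for 24 h. Cell death was read by propidium iodide staining (5 μg/mL in PBS) and flow cytometry, with no FSC/SSC gating. Specific cell death was calculated against control. Mean ± SEM, three independent experiments.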

HepaRG™ cells = assay: Toxicity to differentiated HepaRG cells without transfection; type: cell-based, human; conditions: 24 h, compared with tetrandrine; for cell viability of HepaRG cells: 10 μM; for toxicity to HepaRG cells (cell viability): 20 μM
In short: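 HepaRG cells were differentiated in Williams' E with GlutaMAX and Maintenance/Metabolism supplement, then exposed to compound for 24 h. Viability was read by CellTiter-Blue and normalised to vehicle control. Mean ± SEM, three independent experiments.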

[5] = system: human umbilical vein endothelial cells (HUVECs); assay: HUVEC viability; type: cell-based; conditions: 10 μM, 24 h, compared with tetrandrine
In short: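 HUVECs were cultured in ECGM with 10% FCS and antibiotics/antimycotic, for at most six passages. They were seeded at […], adhered overnight, then exposed to 1, 5 or 10 μM for 24 h. Viability was read by CellTiter-Blue, with fluorescence normalised to vehicle. Mean ± SEM, three independent experiments.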

HepG2 cells [6] = assay: Western blot analysis of HepG2 cells; type: cell-based, human; conditions: 5 μM, 48 h
In short: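 HepG2 cells were seeded at 0.5 × 10^6 per well, adhered overnight, then treated with DMSO or 5 μM compound for 24 or 48 h. Cells were lysed in RIPA, run on SDS-PAGE and transferred to PVDF. Blots were probed with p-Akt (Ser473), total Akt, PARP, Bcl-xL and Mcl-1 antibodies (1:1000) and detected by chemiluminescence, with stain-free total protein as loading control.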

VCR-R CEM cells [7] = assay: Cell proliferation assay; type: cell-based, human; conditions: 48 h, relative proliferation at 10 μM and IC50
In short: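 VCR-R CEM cells (RPMI 1640, 10% FCS) were seeded at 0.02 × 10^6 per well and rested 4 h. Metabolic activity read at that point served as the zero value. Compound exposure was 48 h, with CellTiter-Blue added 2 h before the end and fluorescence read at 590 nm. IC50 was obtained by nonlinear regression; relative proliferation was also taken at 10 μM.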

P-gp = P-gp (Homo sapiens, UniProt P08183); assay: Calcein-AM retention assay in P-gp overexpressing VCR-R CEM cells; type: cell-based; conditions: 0.1 and 1 μM
In short: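 VCR-R CEM cells were loaded with calcein-AM (200 nM) plus test compound (0.1 or 1 μM) for 30 min at 37 °C. After a wash, they were kept without calcein-AM for a further 60 min at 37 °C, then analysed by flow cytometry. Geometric mean fluorescence intensity was normalised to the calcein-AM-only control.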

VCR-R CEM cells [8] = assay: Apoptosis assay in combination with vincristine; type: cell-based, human; conditions: 1 μM compound with varying doses of VCR, 48 h
[9] = system: peripheral blood mononuclear cells (PBMCs); assay: PBMC cell death; type: cell-based, human; conditions: 5 and 10 μM, 48 h, compared with RMS3 and RMS5
In short: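 PBMCs were isolated from anticoagulated healthy-donor blood on a Ficoll density gradient and kept in RPMI 1640 with 20% FCS and penicillin/streptomycin. Treatment started 4 h after seeding and lasted 48 h. Cells were stained with propidium iodide (5 μg/mL in PBS) and read by flow cytometry, with debris excluded and PI-positive cells counted.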

Sequence of P-gp (P08183 whole entry): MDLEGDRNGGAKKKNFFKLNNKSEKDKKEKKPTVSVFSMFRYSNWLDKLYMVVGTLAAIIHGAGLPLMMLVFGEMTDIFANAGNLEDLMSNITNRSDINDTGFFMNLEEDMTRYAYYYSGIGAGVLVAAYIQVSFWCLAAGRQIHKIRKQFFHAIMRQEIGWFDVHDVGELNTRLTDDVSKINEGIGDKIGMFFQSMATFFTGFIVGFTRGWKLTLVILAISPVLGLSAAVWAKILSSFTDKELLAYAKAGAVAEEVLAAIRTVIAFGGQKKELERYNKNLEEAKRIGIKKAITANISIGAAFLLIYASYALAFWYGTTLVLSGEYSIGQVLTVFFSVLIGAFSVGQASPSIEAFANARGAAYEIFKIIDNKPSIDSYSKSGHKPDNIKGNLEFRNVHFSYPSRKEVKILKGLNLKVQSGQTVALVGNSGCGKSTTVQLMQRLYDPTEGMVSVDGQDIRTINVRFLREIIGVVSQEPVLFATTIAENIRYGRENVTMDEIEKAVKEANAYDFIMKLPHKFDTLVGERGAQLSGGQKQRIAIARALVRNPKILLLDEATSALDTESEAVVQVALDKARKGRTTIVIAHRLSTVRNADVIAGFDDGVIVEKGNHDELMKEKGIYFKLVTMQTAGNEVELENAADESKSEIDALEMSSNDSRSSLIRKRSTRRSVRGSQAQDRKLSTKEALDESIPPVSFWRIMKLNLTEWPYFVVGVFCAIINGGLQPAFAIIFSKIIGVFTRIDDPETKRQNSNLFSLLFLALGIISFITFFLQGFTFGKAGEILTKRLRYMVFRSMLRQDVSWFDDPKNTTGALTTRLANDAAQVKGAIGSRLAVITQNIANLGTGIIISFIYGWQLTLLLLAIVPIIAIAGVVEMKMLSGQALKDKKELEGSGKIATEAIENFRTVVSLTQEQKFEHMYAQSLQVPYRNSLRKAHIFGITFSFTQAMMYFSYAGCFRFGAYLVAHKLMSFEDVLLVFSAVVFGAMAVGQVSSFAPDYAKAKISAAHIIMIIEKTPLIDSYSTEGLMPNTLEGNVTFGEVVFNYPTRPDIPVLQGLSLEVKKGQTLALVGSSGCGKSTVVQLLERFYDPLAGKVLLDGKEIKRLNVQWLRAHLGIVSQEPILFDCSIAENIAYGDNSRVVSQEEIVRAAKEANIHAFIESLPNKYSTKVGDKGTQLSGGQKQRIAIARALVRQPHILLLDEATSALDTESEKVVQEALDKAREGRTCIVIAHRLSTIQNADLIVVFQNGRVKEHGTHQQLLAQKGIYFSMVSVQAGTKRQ

| Structure (SMILES) | cytotoxicity against HepG2 cells in comparison to tetrandrine (HepG2 cells [1]) | mitochondrial membrane potential ΔΨm (JC-1 shift towards green fluorescence) (VCR-R CEM cells [2]) | PARP cleavage (VCR-R CEM cells [3]) | toxicity to HepaRG cells (cell viability) (HepaRG™ cells) | other results |
| --- | --- | --- | --- | --- | --- |
| COc1cc2c3cc1Oc1c(OC)c(OC)cc4c1C(Cc1cccc(c1)Oc1ccc(cc1)CC3N(C)CC2)N(C)CC4 (racemic) [RMS1, (±)-12-Desmethoxytetrandrine and –isotetrandrine] | generally increased cytotoxicities | no such an effect | detected | – | – |
| COc1cc2c3cc1Oc1c(OC)c(OC)cc4c1C(Cc1cccc(c1)Oc1ccc(cc1)CC3N(C)CC2)N(C)CC4 (racemic) [RMS2, (±)-12-Desmethoxytetrandrine and –isotetrandrine] | generally increased cytotoxicities | – | – | significantly more toxic to HepaRG™ cells than tetrandrine | cell death of CYP3A4 overexpressing HepaRG cells versus empty vector [4]: strongest effect on cell viability; cell viability of HepaRG cells (HepaRG™ cells): strongly decreased cell viability |
| COc1cc2c3cc1Oc1c(OC)c(OC)cc4c1C(Cc1ccc(OC(F)(F)F)c(c1)Oc1ccc(cc1)CC3N(C)CC2)N(C)CC4 (racemic) [RMS3, (±)-12-Desmethoxy-12-trifluoromethoxytetrandrine and –isotetrandrine] | generally increased cytotoxicities; also recorded: strongly increased cytotoxicites | – | detected | – | viability of HUVECs [5]: slightly stronger effect on the viability of HUVECs than tetrandrine |
| COc1cc2c3cc1Oc1c(OC)c(OC)cc4c1C(Cc1ccc(OC(F)(F)F)c(c1)Oc1ccc(cc1)CC3N(C)CC2)N(C)CC4 (racemic) [RMS4, (±)-12-Desmethoxy-12-trifluoromethoxytetrandrine and –isotetrandrine] | generally increased cytotoxicities | – | detected | significantly more toxic to HepaRG™ cells than tetrandrine | p-Akt levels (HepG2 cells [6]): reduced; cell viability of HepaRG cells (HepaRG™ cells): slightly |
| COc1cc2c3cc1Oc1c(OC)c(OC)cc4c1C(Cc1cc(cs1)Oc1ccc(cc1)CC3N(C)CC2)N(C)CC4 (racemic) [RMS5, (±)-Ring C thiophene analogues of tetrandrine and –isotetrandrine] | generally increased cytotoxicities; also recorded: strongly increased cytotoxicites | – | – | – | expression of Bcl-XL and Mcl-1 (HepG2 cells [6]): slightly diminished; p-Akt levels (HepG2 cells [6]): reduced |
| COc1cc2c3cc1Oc1c(OC)c(OC)cc4c1C(Cc1cc(cs1)Oc1ccc(cc1)CC3N(C)CC2)N(C)CC4 (racemic) [RMS6, (±)-Ring C thiophene analogues of tetrandrine and –isotetrandrine] | – | no such an effect | – | significantly less toxic than tetrandrine | inhibition of proliferation of VCR-R CEM cells (VCR-R CEM cells [7]): nearly inactive; also recorded: no direct effect on proliferation; prevention of efflux of calcein-AM (P-gp inhibition) (P-gp): inhibition of P-gp; sensitization of VCR-R CEM cells to vincristine (apoptosis) (VCR-R CEM cells [8]): successfully sensitized VCR-R CEM cells to VCR |
| COc1cc2c3cc1Oc1c(OC)c(OC)cc4c1C(Cc1ccc(Cl)c(c1)Oc1ccc(cc1)CC3N(C)CC2)N(C)CC4 (racemic) [RMS7, (±)-12-Desmethoxy-12-chlorotetrandrine and –isotetrandrine] | generally increased cytotoxicities | no such an effect | – | – | – |
| COc1cc2c3cc1Oc1c(OC)c(OC)cc4c1C(Cc1ccc(Cl)c(c1)Oc1ccc(cc1)CC3N(C)CC2)N(C)CC4 (racemic) [RMS8, (±)-12-Desmethoxy-12-chlorotetrandrine and –isotetrandrine] | generally increased cytotoxicities | – | detected | significantly more toxic to HepaRG™ cells than tetrandrine | sensitization of VCR-R CEM cells to vincristine (apoptosis) (VCR-R CEM cells [8]): most potent analogue as it significantly increased apoptosis at 0.01 μM VCR; cell viability of HepaRG cells (HepaRG™ cells): slightly |
| COc1cc2c3cc1Oc1c(OC)c(OC)cc4c1C(CCCCOc1ccc(cc1)CC3N(C)CC2)N(C)CC4 (racemic) [RMS9, (±)-Ring C propylidene analogues of tetrandrine and –isotetrandrine] | – | no such an effect | – | significantly less toxic than tetrandrine | inhibition of proliferation of VCR-R CEM cells (VCR-R CEM cells [7]): nearly inactive; prevention of efflux of calcein-AM (P-gp inhibition) (P-gp): strongly reduces it; sensitization of VCR-R CEM cells to vincristine (apoptosis) (VCR-R CEM cells [8]): all but RMS9 and RMS10 were able to sensitize |
| COc1cc2c3cc1Oc1c(OC)c(OC)cc4c1[C@@H](Cc1ccc(O)c(c1)Oc1ccc(cc1)C[C@@H]3N(C)CC2)N(C)CC4 [berbamine, reference compound] | – | – | – | – | cell death of HepG2 cells: influence of cellular CYP3A4 overexpression (HepG2 cells [1]): not significantly increased |
| COc1cc2c(cc1OC)[C@@H](Cc1ccc(Oc3cc(C[C@@H]4c5cc(OC)c(OC)cc5CCN4C)ccc3O)cc1)N(C)CC2 [dauricine, reference compound] | – | – | – | – | cell death of HepG2 cells: influence of cellular CYP3A4 overexpression (HepG2 cells [1]): not significantly increased |
| COc1ccc2cc1Oc1ccc(cc1)C[C@H]1c3cc(c(OC)cc3CCN1C)Oc1c(OC)c(OC)cc3c1[C@H](C2)N(C)CC3 [tetrandrine, reference compound] | – | no such an effect | – | – | percentage of dead PBMCs [9]: highest percentage of dead PBMCs |
